Test results: ChEMBL document CHEMBL3244429, “Antischistosomal effects of 5-(2,4,5-trichlorophenyl)hydantoin and related compounds” (J Med Chem, 1977)
Calls of active or inactive are those of the source. The rule behind the calls is not given here.

How the values were obtained:
[1] = system: Schistosoma mansoni; assay: Antischistosomal activity against Schistosoma mansoni Puerto Rican infected mouse assessed as reduction in live schistosomes at 140 mg/kg/day, through diet for 14 days; format: functional; conditions: 336 h
Summary of the method: (§1)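 Mice carrying a Puerto Rican strain of S. mansoni received drug mixed into a powdered diet for 14 days, with dose expressed as mg/kg per day. The read-out was the reduction in live schistosomes in the infected mice.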

[2] = system: Schistosoma mansoni; assay: Antischistosomal activity against Schistosoma mansoni Puerto Rican infected mouse assessed as infected mouse at 140 mg/kg/day, through diet for 14 days; format: functional; summary of the method: as §1
[3] = Toxicity in mouse po dosed through diet for 14 days; format: organism-based; conditions: in vivo
Summary of the method: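 Mice infected with a Puerto Rican strain of *Schistosoma mansoni*; drug mixed into a powdered diet and fed orally for 14 days; doses expressed as mg/kg per day.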

[4] = system: Schistosoma mansoni; assay: Antischistosomal activity against Schistosoma mansoni infected rhesus monkey assessed as temporary egg suppression at 200 mg/kg/day, through gavage for 10 days; format: functional, organism-based
Summary of the method: (§2)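 S. mansoni-infected rhesus monkeys were dosed daily by gavage. Assessment was by egg output over time (temporary suppression) and by the number of live and dead worms remaining in the treated animal.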

[5] = system: Schistosoma mansoni; assay: Antischistosomal activity against Schistosoma mansoni infected rhesus monkey assessed as removal of all worms at 200 mg/kg/day, through gavage for 5 to 10 days; format: functional, organism-based; summary of the method: as §2
[6] = system: Schistosoma mansoni; assay: Antischistosomal activity against Schistosoma mansoni Puerto Rican infected mouse assessed as infected mouse at 376 mg/kg/day, through diet for 14 days; format: functional; summary of the method: as §1
[7] = system: Schistosoma mansoni; assay: Antischistosomal activity against Schistosoma mansoni Puerto Rican infected mouse assessed as reduction in live schistosomes at 376 mg/kg/day, through diet for 14 days; format: functional; conditions: 336 h; summary of the method: as §1
[8] = system: Schistosoma mansoni; assay: Antischistosomal activity against Schistosoma mansoni Puerto Rican infected mouse assessed as reduction in live schistosomes at 288 mg/kg/day, through diet for 14 days; format: functional; conditions: 336 h; summary of the method: as §1
[9] = system: Schistosoma mansoni; assay: Antischistosomal activity against Schistosoma mansoni Puerto Rican infected mouse assessed as infected mouse at 288 mg/kg/day, through diet for 14 days; format: functional; summary of the method: as §1
[10] = system: Schistosoma mansoni; assay: Antischistosomal activity against Schistosoma mansoni Puerto Rican infected mouse assessed as infected mouse at 298 mg/kg/day, through diet for 14 days; format: functional; summary of the method: as §1
[11] = system: Schistosoma mansoni; assay: Antischistosomal activity against Schistosoma mansoni Puerto Rican infected mouse assessed as reduction in live schistosomes at 298 mg/kg/day, through diet for 14 days; format: functional; conditions: 336 h; summary of the method: as §1
[12] = system: Schistosoma mansoni; assay: Antischistosomal activity against Schistosoma mansoni Puerto Rican infected mouse assessed as reduction in live schistosomes at 78 mg/kg/day, through diet for 14 days; format: functional; conditions: 336 h; summary of the method: as §1
[13] = system: Schistosoma mansoni; assay: Antischistosomal activity against Schistosoma mansoni Puerto Rican infected mouse assessed as infected mouse at 78 mg/kg/day, through diet for 14 days; format: functional; summary of the method: as §1
[14] = system: Schistosoma mansoni; assay: Antischistosomal activity against Schistosoma mansoni Puerto Rican infected mouse assessed as reduction in live schistosomes at 305 mg/kg/day, through diet for 14 days; format: functional; conditions: 336 h; summary of the method: as §1
[15] = system: Schistosoma mansoni; assay: Antischistosomal activity against Schistosoma mansoni Puerto Rican infected mouse assessed as infected mouse at 305 mg/kg/day, through diet for 14 days; format: functional; summary of the method: as §1
[16] = system: Schistosoma mansoni; assay: Antischistosomal activity against Schistosoma mansoni Puerto Rican infected mouse assessed as reduction in live schistosomes at 302 mg/kg/day, through diet for 14 days; format: functional; conditions: 336 h; summary of the method: as §1
[17] = system: Schistosoma mansoni; assay: Antischistosomal activity against Schistosoma mansoni Puerto Rican infected mouse assessed as infected mouse at 302 mg/kg/day, through diet for 14 days; format: functional; summary of the method: as §1
[18] = system: Schistosoma mansoni; assay: Antischistosomal activity against Schistosoma mansoni Puerto Rican infected mouse assessed as infected mouse at 332 mg/kg/day, through diet for 14 days; format: functional; summary of the method: as §1
[19] = system: Schistosoma mansoni; assay: Antischistosomal activity against Schistosoma mansoni Puerto Rican infected mouse assessed as reduction in live schistosomes at 332 mg/kg/day, through diet for 14 days; format: functional; conditions: 336 h; summary of the method: as §1
[20] = system: Schistosoma mansoni; assay: Antischistosomal activity against Schistosoma mansoni Puerto Rican infected mouse assessed as reduction in live schistosomes at 301 mg/kg/day, through diet for 14 days; format: functional; conditions: 336 h; summary of the method: as §1
[21] = system: Schistosoma mansoni; assay: Antischistosomal activity against Schistosoma mansoni Puerto Rican infected mouse assessed as infected mouse at 301 mg/kg/day, through diet for 14 days; format: functional; summary of the method: as §1
[22] = system: Schistosoma mansoni; assay: Antischistosomal activity against Schistosoma mansoni Puerto Rican infected mouse assessed as reduction in live schistosomes at 400 mg/kg/day, through gavage for 10 days; format: functional; conditions: po, 240 h
[23] = system: Schistosoma mansoni; assay: Antischistosomal activity against Schistosoma mansoni Puerto Rican infected mouse assessed as infected mouse at 400 mg/kg/day, through gavage for 10 days; format: functional
[24] = system: Schistosoma mansoni; assay: Antischistosomal activity against Schistosoma mansoni Puerto Rican infected mouse assessed as reduction in live schistosomes at 329 mg/kg/day, through diet for 14 days; format: functional; conditions: 336 h; summary of the method: as §1
[25] = system: Schistosoma mansoni; assay: Antischistosomal activity against Schistosoma mansoni Puerto Rican infected mouse assessed as infected mouse at 329 mg/kg/day, through diet for 14 days; format: functional; summary of the method: as §1

CCN(CC)CCNc1ccc(C)c2sc3ccccc3c(=O)c12.Cl [LUCANTHONE HYDROCHLORIDE]
inhibition in vivo at 140 mg/kg/day [1]: 71%
Activity [2]: 90%
MTD at 336 h [3]: 140 mg/kg

O=C1NC(=O)C(c2cc(Cl)c(Cl)cc2Cl)N1 (stereo unspecified) [listing 1 of 2 here]
inhibition [4]: Dose-dependent effect
inhibition [5]: Active

CC1(c2ccc(Cl)c(Cl)c2)NC(=O)NC1=O (stereo unspecified)
Activity [6]: 100%
inhibition in vivo at 376 mg/kg/day [7]: 38%

C[N+](C)(C)CCCN1C(=O)NC(c2cc(Cl)c(Cl)cc2Cl)C1=O.[I-] (stereo unspecified)
inhibition in vivo at 288 mg/kg/day [8]: 13%
Activity [9]: 100%

CC1(c2cccc([N+](=O)[O-])c2)NC(=O)NC1=O (stereo unspecified)
Activity [10]: 100%
inhibition in vivo at 298 mg/kg/day [11]: 0%

CN(C)CCCN1C(=O)NC(c2cc(Cl)c(Cl)cc2Cl)C1=O (stereo unspecified)
inhibition in vivo at 78 mg/kg/day [12]: 0%
Activity [13]: 100%
MTD at 336 h [3]: 78 mg/kg

O=C1NC(=O)C(c2c(Cl)ccc(Cl)c2Cl)N1 (stereo unspecified)
inhibition in vivo at 305 mg/kg/day [14]: 0%
Activity [15]: 100%

O=C1NC(=O)C(c2ccc(Cl)cc2Cl)N1 (stereo unspecified)
inhibition in vivo at 302 mg/kg/day [16]: 36%
Activity [17]: 100%

Cc1c(Cl)ccc(C2(C)NC(=O)NC2=O)c1Cl (stereo unspecified)
Activity [18]: 100%
inhibition in vivo at 332 mg/kg/day [19]: 26%

CC1(c2ccc(Cl)cc2Cl)NC(=O)NC1=O (stereo unspecified)
inhibition in vivo at 301 mg/kg/day [20]: 8%
Activity [21]: 100%

O=C1NC(=O)C(c2cc(Cl)c(Cl)cc2Cl)N1 (stereo unspecified) [listing 2 of 2 here]
inhibition in vivo at 400 mg/kg/day [22]: 0%
Activity [23]: 100%
inhibition in vivo at 329 mg/kg/day [24]: 80%
Activity [25]: 67%
